How the values were obtained:
[1] = target: ATP-dependent translocase ABCB1 (Mus musculus, UniProt P21447); test: TP_TRANSPORTER: increase in brain concentration in mdr1a(-/-) mouse; type: functional, organism-based; conditions: in vivo
How it was run: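 Male mdr1a(-/-) (FVB/TacBR-[KO]mdr1aN7) and matched mdr1a(+/+) FVB/NTacBR mice, 6–12 wk, three per group. [14C]-drug (indinavir 1.5 mg/kg, nelfinavir 3 mg/kg, saquinavir 2 mg/kg) in ethanol/0.9% saline, given i.v. into tail vein over 10 min. At 4 h, isoflurane anesthesia, orbital exsanguination, brain homogenized in 4% BSA. Total radioactivity by scintillation; value is (-/-)/(+/+) ratio of brain levels.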

[2] = target: T1, ATP-dependent translocase ABCB1 (Homo sapiens, UniProt P08183); test: TP_TRANSPORTER: transepithelial transport (basal to apical) in MDR1-expressing LLC-PK1 cells; type: functional, cell-based; conditions: pig
How it was run: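 L-MDR1 cells (LLC-PK1 expressing MDR1) plated at 4×10^5 cells/12-mm well on 3.0 µm polycarbonate Transwell filters, used day 4; resistance ≥200 Ω after blank correction. Serum-free Optimem; [14C]-drug 5 µM added to basal compartment, apical radioactivity sampled at 1, 2, 3, 4 h by scintillation, given as % of total added; parental LLC-PK1 run alongside; mean ± SE, ≥3 experiments.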

[3] = target: T1, ATP-dependent translocase ABCB1; test: TP_TRANSPORTER: inhibition of Saquinavir transepithelial transport (basal to apical) (Saquinavir: 5 uM, PSC-833: 1 uM) in Caco-2 cells; type: functional, cell-based; conditions: caco-2, 1 µM
How it was run: (§1)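 Caco-2 monolayers on 0.4 µm polycarbonate Transwell filters, plated at 10^5 cells/12-mm well, used on day 4; wells with resistance ≥200 Ω (blank-corrected) used. […] Radioactivity reaching apical side sampled at 1, 2, 3, 4 h, expressed as % of added; mean ± SE, ≥3 experiments.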

[4] = target: T1, ATP-dependent translocase ABCB1; test: TP_TRANSPORTER: inhibition of Indinavir transepithelial transport (basal to apical) (Indinavir: 5 uM, PSC-833: 1 uM) in Caco-2 cells; type: functional, cell-based; conditions: caco-2, 1 µM; how it was run: as §1
[5] = target: T1, ATP-dependent translocase ABCB1; test: TP_TRANSPORTER: inhibition of Nelfinavir transepithelial transport (basal to apical) (Nrlfinavir: 5 uM, PSC-833: 1 uM) in Caco-2 cells; type: functional, cell-based; conditions: caco-2, 1 µM; how it was run: as §1

T1 sequence (P08183 whole entry): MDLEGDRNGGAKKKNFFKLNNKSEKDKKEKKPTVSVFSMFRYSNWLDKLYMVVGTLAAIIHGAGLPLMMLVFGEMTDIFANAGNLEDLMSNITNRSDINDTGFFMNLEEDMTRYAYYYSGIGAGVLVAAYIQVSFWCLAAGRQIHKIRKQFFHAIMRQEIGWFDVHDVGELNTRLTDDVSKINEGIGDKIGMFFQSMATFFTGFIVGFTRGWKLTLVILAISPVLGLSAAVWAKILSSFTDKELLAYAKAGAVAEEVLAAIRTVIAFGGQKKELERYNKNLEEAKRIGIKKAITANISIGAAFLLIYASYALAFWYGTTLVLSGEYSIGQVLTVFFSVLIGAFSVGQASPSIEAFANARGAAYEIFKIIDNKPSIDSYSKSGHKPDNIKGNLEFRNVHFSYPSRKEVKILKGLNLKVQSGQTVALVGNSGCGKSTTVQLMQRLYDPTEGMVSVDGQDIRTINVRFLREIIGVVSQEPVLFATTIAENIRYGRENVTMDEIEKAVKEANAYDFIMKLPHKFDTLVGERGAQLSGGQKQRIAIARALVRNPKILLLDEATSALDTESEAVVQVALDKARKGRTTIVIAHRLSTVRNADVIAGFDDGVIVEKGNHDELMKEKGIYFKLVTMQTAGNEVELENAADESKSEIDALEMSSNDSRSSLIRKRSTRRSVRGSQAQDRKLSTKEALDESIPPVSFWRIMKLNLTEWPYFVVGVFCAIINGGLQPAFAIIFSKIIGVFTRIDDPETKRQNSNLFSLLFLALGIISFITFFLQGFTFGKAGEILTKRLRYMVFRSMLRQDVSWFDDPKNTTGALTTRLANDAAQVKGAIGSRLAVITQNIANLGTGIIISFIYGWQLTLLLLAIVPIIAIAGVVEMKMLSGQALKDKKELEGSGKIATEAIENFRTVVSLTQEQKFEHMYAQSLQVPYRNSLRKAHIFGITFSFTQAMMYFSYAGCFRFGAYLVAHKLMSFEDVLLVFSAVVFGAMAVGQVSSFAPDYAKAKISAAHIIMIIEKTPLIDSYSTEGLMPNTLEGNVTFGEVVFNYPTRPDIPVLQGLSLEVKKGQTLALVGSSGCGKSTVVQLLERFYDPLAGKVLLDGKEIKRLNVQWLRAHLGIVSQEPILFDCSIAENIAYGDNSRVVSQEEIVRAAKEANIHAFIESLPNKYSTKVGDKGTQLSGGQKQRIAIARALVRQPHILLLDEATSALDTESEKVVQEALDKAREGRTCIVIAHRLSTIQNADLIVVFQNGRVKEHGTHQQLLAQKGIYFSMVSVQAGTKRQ
ATP-dependent translocase ABCB1 (Mus musculus, UniProt P21447), sequence (P21447 whole entry): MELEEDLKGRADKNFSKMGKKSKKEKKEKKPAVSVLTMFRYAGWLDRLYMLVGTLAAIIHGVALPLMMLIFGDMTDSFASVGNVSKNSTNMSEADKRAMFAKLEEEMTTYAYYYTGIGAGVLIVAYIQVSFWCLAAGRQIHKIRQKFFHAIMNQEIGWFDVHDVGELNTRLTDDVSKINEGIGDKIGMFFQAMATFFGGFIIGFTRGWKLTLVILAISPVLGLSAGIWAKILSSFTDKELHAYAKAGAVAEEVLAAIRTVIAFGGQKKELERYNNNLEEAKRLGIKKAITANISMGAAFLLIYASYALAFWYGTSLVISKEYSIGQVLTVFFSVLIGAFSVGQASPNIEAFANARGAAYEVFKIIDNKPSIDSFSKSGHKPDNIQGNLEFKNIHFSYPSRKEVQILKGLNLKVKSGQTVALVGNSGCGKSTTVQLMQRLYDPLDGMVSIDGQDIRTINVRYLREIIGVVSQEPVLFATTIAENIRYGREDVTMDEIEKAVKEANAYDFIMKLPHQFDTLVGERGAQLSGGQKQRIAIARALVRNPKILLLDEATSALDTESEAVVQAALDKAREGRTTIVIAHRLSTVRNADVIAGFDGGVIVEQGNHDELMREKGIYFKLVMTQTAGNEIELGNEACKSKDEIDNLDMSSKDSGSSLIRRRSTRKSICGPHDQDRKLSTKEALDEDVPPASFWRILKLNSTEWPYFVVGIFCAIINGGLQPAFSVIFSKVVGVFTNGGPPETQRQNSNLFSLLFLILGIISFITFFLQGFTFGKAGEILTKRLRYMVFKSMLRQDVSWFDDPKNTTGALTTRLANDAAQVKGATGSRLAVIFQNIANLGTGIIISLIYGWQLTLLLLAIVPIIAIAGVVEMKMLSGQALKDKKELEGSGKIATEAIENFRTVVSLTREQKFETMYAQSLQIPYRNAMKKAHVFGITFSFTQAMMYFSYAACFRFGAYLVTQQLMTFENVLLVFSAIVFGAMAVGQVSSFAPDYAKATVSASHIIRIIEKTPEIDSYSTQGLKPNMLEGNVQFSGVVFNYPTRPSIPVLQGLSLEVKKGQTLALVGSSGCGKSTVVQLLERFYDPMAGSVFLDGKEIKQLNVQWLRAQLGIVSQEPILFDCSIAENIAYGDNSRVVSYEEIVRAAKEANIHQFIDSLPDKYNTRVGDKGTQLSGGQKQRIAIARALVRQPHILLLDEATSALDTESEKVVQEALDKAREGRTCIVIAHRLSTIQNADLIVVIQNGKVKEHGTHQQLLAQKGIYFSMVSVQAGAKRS

Activity [1]	Activity [2]	Activity [3]	Activity [4]	Activity [5]	SMILES
substrate [+]	–	–	–	–	CC(C)(C)NC(=O)[C@@H]1C[C@@H]2CCCC[C@@H]2CN1C[C@@H](O)[C@H](Cc1ccccc1)NC(=O)[C@H](CC(N)=O)NC(=O)c1ccc2ccccc2n1
substrate [+]	substrate [+]	–	–	–	CC(C)(C)NC(=O)[C@@H]1CN(Cc2cccnc2)CCN1C[C@@H](O)C[C@@H](Cc1ccccc1)C(=O)N[C@H]1c2ccccc2C[C@H]1O.O
substrate [+]	substrate [+]	–	–	–	Cc1c(O)cccc1C(=O)N[C@@H](CSc1ccccc1)[C@H](O)CN1C[C@H]2CCCC[C@H]2C[C@H]1C(=O)NC(C)(C)C
–	–	inhibitor [+]	inhibitor [+]	inhibitor [+]	C/C=C/C[C@@H](C)C(=O)[C@H]1C(=O)N[C@@H](C(C)C)C(=O)N(C)CC(=O)N(C)[C@@H](CC(C)C)C(=O)N[C@@H](C(C)C)C(=O)N(C)[C@@H](CC(C)C)C(=O)N[C@@H](C)C(=O)N[C@H](C)C(=O)N(C)[C@@H](CC(C)C)C(=O)N(C)[C@@H](CC(C)C)C(=O)N(C)[C@@H](C(C)C)C(=O)N1C [VALSPODAR]

— ChEMBL document CHEMBL2074309, “The drug transporter P-glycoprotein limits oral absorption and brain entry of HIV-1 protease inhibitors” (J Clin Invest, 1998)
